B1: tRNA (parent)
chain: GUUCCGUUGGCGUAAUGGUAACGCGUCUCCCUCCUAAGGAGAAGACUGCGGGUUCGAGUCCCGUACGGAACG

Variants at the floor of the assay were thinned out. Bounds are passed on as bounds.

Variants of B1 are the subject of this data set. Kind of data set: yeast fitness relative to wild type (ratio to wild type); higher = fitter; tRNA-Arg(CCU), competitive growth, 37 C, YPD. The method in brief:
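Gene amplicons from the start population and from each of six end populations were read by 100-nucleotide paired-end sequencing. Those end populations came from pooled Saccharomyces cerevisiae strains carrying tRNA-Arg(CCU) gene variants at the native locus, competed in YPD at 37°C for 24 hours. Fitness relative to wild type was worked out from changes in genotype frequencies. Genotypes needed ≥ 100 starting reads, and estimates < 0.5 were set to 0.5.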
Take GUUCCGCUGGCGUAAUGGUAACGCGUCUCCCUCCUUAGGAGAAGACUGCCGGUUCGAGUACCGUACGGAACG: the yeast fitness came out at 0.57.

Take GUUCCGCUGGCGUAAUGGUAUCGAGUCUCCCUCCUAAGGAGAAGACUGCGGGUUCGAGUCCUGCACGGAACG: the yeast fitness stood at 0.661.

For GUUCCGCUGGCGUAAUGGUAACGUGUCUCGCUCCUAAGGAGAAGCCUGCGGGUUCGAGUCGCGUACGGAACG, the yeast fitness is no more than 0.5.

For GUUCCGCUGGCGUCAUGGUAACGCGUCUCCCUCCUAAGGAGAAGACUGCGGGUUCGAGUCCCCUACGGAACG, the yeast fitness was determined as 0.573.

Turning to GUUCCGCUGGCGUAAUGGUGACGCGUCUCCCUCCUAAGGUGAAGACUGCGGGUUCGAGUCCCGUACGGAACG, the yeast fitness amounted to 0.597.

Regarding GUUCCGCUGGCGUAAUGGUAACGCGUCUCCCUCCUAAGGAGAAGACUGCGGGUUCGAGUCCCGUGCGGAACG, the yeast fitness was determined as 0.95.

Regarding GUUCCGCUGGCGUAAUGGUAACGCGUCUCCCUCCUAAGGAGAAGACUGCGGGUUCGAGUCCCGUCCGGAACG, the yeast fitness came out at 0.912.

Take GUUCCGCUGGGGUAAUGGUAACGAGUCUCCCUCCUAAGGAGAAGACAGCGGGUUCGAGUCCCGCACUGAACG: the yeast fitness was no more than 0.5.

GUUCCGCUGGUGUAAUGGGAACGCGUCUUCCCCGUAAGGAGAAGACUGCGGCUUCGAGUCCCGUACGGAGCG: the yeast fitness is no more than 0.5.

Regarding GUUCCGCUGGCGUAAUGGUAACGCGUCUCCCUCCUAAGGAGCAGACUGCGGGUUUGAGUCCCGUACGGAACG, the yeast fitness was no more than 0.5.

As to GUUCCGCUGGCGUAAUGGUGACGCGUCUCCCUCCUAAGGAGAAGACUGCGGGUUCGAGUCUCGUACGGAACG, the yeast fitness was found to be 0.587.

Turning to GUUCCGCUGGCGUAAUGGUAAGGCGUCUCCCUCCUAAGGUGAAGACUGCGGGUUCGAGUCCCGUACGGCACG, the yeast fitness is 0.574.

On to GUUCCGCUGGCGUAAUGGUAACGCGUCUCCCUCCUAGGGAGCAGACUGGGGGUUCGAGUCUCAUACGGAACG, for which the yeast fitness is no more than 0.5.

On to GUUCCGCUGGUGUAAUGGUAACGCGUCUCCCUCCUAAGCAGAAGUCUGCGGGUUCGAGUCUCGUACGGAACG, for which the yeast fitness was no more than 0.5.

Take GUUCCGCUGGCGUAAUGGUGGCGCGUCUCCCUCCUAAGGAGAAGACUGCGGGUUCGAGUCCCGUACGGAACG: the yeast fitness was 0.562.

Take GUUCCGCUGGCGUCAUGAUAACGCGUCUCCCUCCUAAGGAGACGACUGCGGGUUCGUGUCCCAUACGGAACG: the yeast fitness is no more than 0.5.

Turning to GUUCCGCUGGCGUAAUGGUAACGCGUCUCCCUCCUAAGGUGUAGACUGCGGGUACGAGUCCCGUACGGAACG, the yeast fitness was 0.661.

For the variant GUUCCGCUGGGGAAAUGGUAACGCGUCUUCCUCCUAAGGAGAAGACUGCGGGUUCGAGUCCCGUACGGUACG, the yeast fitness was no more than 0.5.

With GUUCCGCUGGGGGAAUGGUAACGCGUCUCUCUCCUAAGGAGAAGACUGCGGGUUCGAGUCCCGUACGGAACG, the yeast fitness is no more than 0.5.

GUUCCGCUGGCGUAAUGGUAACGCGUCUCCCUCCUAAGGAGAAGACUGCGGGUUCGAGUCCCGUACGGAUCG: the yeast fitness is 0.692.

As for GUUCCGCUGGCGUAAUGGUAACGCGUCUCCCUCCUAAGGAGAAGACUGCGGGUUCGAGUCCCGUACGGACCG, the yeast fitness was 0.742.

For the variant GUUCCGCUGGCGUAAUGGUAGCGCGUCUCCCUCCUAAGGACAAGACUGCGGGCUCGAGUCCCGAACGGAACG, the yeast fitness was no more than 0.5.

GUUCCGCUGGCGUAAUGGUACCGCGUCUCCCUCGGAAGGAGAACACUGCGGGUUCGAGUCGCGUACGGAACG: the yeast fitness was 0.636.

In the case of GUUCCGCUGGCGUAAUGGUAACGCGUCUCCCUCCUGAGGAGAAGACUGCGGGUUCGAGUCCCGUACGGAACG, the yeast fitness stood at 0.888.

In the case of GUUCCGCUGGCGUAAUGGUAACGGGUCUCCAUCCUAAGGAGAAGACUGCGGGUUCGAGUCCCGUACGGAACG, the yeast fitness is no more than 0.5.

Turning to GUUCCGCUGGCGUAAUGGUAACGCGUCUCCCUCCUAAGGAGAAGACUGCGGGUUCGAGUCCCGUUCGGCACG, the yeast fitness worked out at 0.532.

Turning to GUUCCGCUGGCGUAAUGGUAACGCGUCUCCCUCCUACGGCGAAGUCUGCGGGUUCGCGUCCCGUACGGAACG, the yeast fitness was 0.573.

GUUCCGCUGGCGUGAUGGGAACGCGUCUGCCUCCUAAGGAGAAGACUGAGGCUUCGAGUCCCAUACGGAACG: the yeast fitness is no more than 0.5.

Take GUUCCGCUGGCGUAAUGGUAACGCGUCUCCCUCCUUAGGAGAAGACUGGGGGUUCGAGUCCCGUACGGAACG: the yeast fitness was determined as 0.744.

GUUCCGCUGGCGUAAUGGUAACGCGUCUCCCUCCUGAGGAGAUGACUGCGGGUUCGAGUCCGGUACGGAACG: the yeast fitness worked out at 0.603.

GUUCCGCUGGCGUAAUGGUUACGCGUCUCCCUCCUGAGGAGAAGACUGCGGGUUCGAGUCCUGUACGGAACG: the yeast fitness is no more than 0.5.

On to GUUCCGCUGGCGUAAUGGUAACGAGUCUCCCUCCUAAGGAGAAGACUGCGGGUUCGAGUCCCGUACGGAACG, for which the yeast fitness was found to be 0.623.

For GUUCCGCUGGCGUAAUGGUAACGCGUCUCCCUCCUGAGGAGAAGACUGCGGGUUCGUGUCCCGUACGGAACG, the yeast fitness stood at 0.566.

Regarding GUUCCGCUGGCGUAAUGGUAACGCGUCUCCCUCCUAGGGAGAAGACUGCGGGUUAGACUCCCGUACGGAACG, the yeast fitness is no more than 0.5.

In the case of GUUCCGCUGGCGUAAUGGUAACGCGUCUCCCUCCUACGGAGAAGACUGCGGGUUCGAGUCGCGUACGGAACG, the yeast fitness is no more than 0.5.

As for GUUCCGCUGGCGUAAUGGUAACGCGUCUCCCUCCUAAGGGGAAGACUGCGGAUUCGAGUCCCGUCCGGAACG, the yeast fitness was no more than 0.5.

Turning to GUUCCGCUGGCGUCAUGGUAACGCGUCUCCCUCCUAAGGAGAAGACUGCGGGUUCGAGUCCCGUCCGGAACG, the yeast fitness is 0.533.

Turning to GUUCCGCUGGCGUACUGGUAACGCGUCUCCCUCCUAAGGAGAAGACUGCGGGUUCGAGUCCCGUACGGAACG, the yeast fitness came to 0.639.

On to GUUCCGCUGGCGUAAUGGUAACGCGUCUCCCUCCUAAGGAGGAGACUGCGGGUUCGAGUCCCGUACGGAACG, for which the yeast fitness was found to be 0.716.

GUUCCGCUGGCGUAAUGGUAACGGGUCUCCCUCCUAAGGAGAAGACUGCGGGUUCGAGUCCCGUCCGGAACG: the yeast fitness was no more than 0.5.

For GUUCCGCUGGCGUGAUAGUAACGCGUCUCCCUCCUAAGGAGAAGACUCCGGGUUCGAGUCCCGUACGGAUCG, the yeast fitness is no more than 0.5.

Consider GUUCCGCUGGCGUAAUGGUAACGCGUCUCCCUCCUAAGGAGGAGACUGCGGGUCCGAGUCCCGUACGGAACG, for which the yeast fitness was 0.549.

For GUUCCGCUGGCGUAAUGGUACCGCGUCUCCCUCAGAAGGAGAACACUGCGGGUUCGAGUCGCGUACGGAACG, the yeast fitness is no more than 0.5.

For GUUCCGCUGGAGUAAUGGUAACGCGUCUCCCUCCUAAGGAGAAGACUGCGGGUUCGAGUCCCGUACUGAACG, the yeast fitness was no more than 0.5.

As for GUUCCGCUGGUGUAAUGGUAACGCGUCUCCCUCCUAAGCAGAAGUCUGCGGGUUCGAGUCCCGUACAGAACG, the yeast fitness was no more than 0.5.

For the variant GUUCCGCUGGCGUGAUGGUAACGCGUCUUCUUUCUAAGGAGAAGACUGCGGGUUCGAGUCCCGUACGGAACG, the yeast fitness amounted to 0.592.

GUUCCGCUGGCGUAAUGGUAAUGCGUCUCCAUCCUAAAGAGAAGAGUGCGGGUUCGAGUCCCGUACCGAACG: the yeast fitness was no more than 0.5.

Turning to GUUCCGCUGGCGUAAUGGUUACGCGUCUCCCUCCUGAGGUGAAGACUGCGGGUUCGAGUCCCGUACGGAACG, the yeast fitness was no more than 0.5.

Regarding GUUCCGCUGGCGUAAUGGUAACGCGUCUCCCUCCUAAGGAGAAGCCUGCAGGUUCGAGUCCUGUACGGAACG, the yeast fitness was 0.547.

Turning to GUUCCGCUGGCGUAAUGGUAACGCGUCUCCCUCCUAAGGAGAAGCCUGCGGGUUCGAGUCCCGUACGGAACG, the yeast fitness was 0.761.

As to GUUCCGCUGGCGUAAUGGUAACGCGUCUCCCUCCUAAGGAGAAGUCUGCGGGUUCGAGUCCCGUACGGAACG, the yeast fitness amounted to 0.837.

As to GUUCCGCUGGCGUAAUGGUAACGCGUCUCCCUCCUAAGGAGACGACUGAGGGUUCAAGUCCCGUACGGAACG, the yeast fitness is no more than 0.5.

In the case of GUUCCGCUGGCGUAAUGGUCACGCGUCUCCCUCCUAAGGAGAAGACUGCGGGUUCGAGUCCCGUACGGAACG, the yeast fitness stood at 0.844.

As for GUUCCGCUGGCGUAGUGGUAACGCGUUUUCCUCCUAAGGAGAAGACUGCGGGUUCGAGUCCCGUACGGAACG, the yeast fitness is no more than 0.5.

Turning to GUUCCGCUGGCGUAAUGGUAACGCGUCUCCCUCCUAAGGAGAUGACUGGGGGUUCGAGUCCCGUACGGAACG, the yeast fitness was no more than 0.5.

For GUUCCGCUGGCGUGAUAGUAACGCGUCUCCCUCCUAAGGAGAAGACUGCGGGUUCGAGUCCCGUACGGUACG, the yeast fitness was 0.553.

For GUUCCGCUGGUGUAAUGGUAACGCGUCUCCCUCAUAAGGAGAAGCCUGCGGGUUCGAGUCCCGUACGAAACG, the yeast fitness was no more than 0.5.

For the variant GUUCCGCUGGCGUGAUGGUAACGCGUCUUCUUUCUAAGGAGAAGACUGCGGGUUUGAGUCCCGUACGGAACG, the yeast fitness is no more than 0.5.

Take GUUCCGCUGGCGUAAUGGUACCGCGUUUCCCUCCUAAGGAGAAGACUGCGGGUUCGAGUCCCGUACGGAACG: the yeast fitness was no more than 0.5.

With GUUCCGCUGGGGUAAUGGUAACGUGUCUCCCUCCUAAGGAGAAGACUACGGGUUCGAGUCCCAUACGGAACG, the yeast fitness was no more than 0.5.

GUUCCGCUGGCGUAAUGGUGACGCGUCUCCCUCCUACGGAGAAGACUGCGGGUUCGAGUGCCGUUCGGACCG: the yeast fitness was no more than 0.5.

As for GUUCCGCUGGCGUAAUGGUAUCGCGUCUCCCUCCUUCGGAGAAGACUGCGGGUUCGAGUCCCGUACGGAACG, the yeast fitness was no more than 0.5.

In the case of GUUCCGCUGGCGUAAUGGUAACGCGUCUCCCUCCUAUGGAGAAGACUGCGGGUUCGAGUCCCGUACGGAACG, the yeast fitness came to 0.625.

As for GUUCCGCUGGCGUAAUGGUAACGCGUCUCCCUCCUAGGGAGCAGACUGGGGGUUCGAGUCCCGUAGGGAUCG, the yeast fitness was no more than 0.5.

As to GUUCCGCUGGCGUAGUAGUAACGCGUCUCCCUCCUAAGGAGAAGACUGCGGGUUCGAGUCCCGUCCGGAGCG, the yeast fitness was no more than 0.5.

In the case of GUUCCGCUGGCGUAAUGGUUACGCGUCUCCCUCGUCAGGAGAAGACUGCGGGUUUGAGUCCCGUUCGGAACG, the yeast fitness was no more than 0.5.

As for GUUCCGCUGGCGUGAUGGGAACGCGUCUGCCUCCUAAGGAGAAGACUGAGGCUUCGAGUCCCGUACGGAACG, the yeast fitness is no more than 0.5.

As to GUUCCGCUGGCGUAAUGGUAACGCGUCUCCCUCCUAAGGGGACGACUGCGGGUUCGAGUCCCGUACGGAACG, the yeast fitness came to 0.77.

Take GUUCCGCUGGCGUAAUGGUACCGCGUCUCCAUCCUAAGGAGAAGACUGCGGGUUCGAGUCCCGUACGGAACG: the yeast fitness was no more than 0.5.

For the variant GUUCCGCUGGGGUAAUGGUAACGCGCCUCCCUCCUAAGGAGAAGACUGCGGGUUCGAGUCCCGUACGGAACG, the yeast fitness was no more than 0.5.

GUUCCGCUGGCGUAAUGGUAACGAGUCUCCCUCCUAAGGAGAAGACUGCGGGUUCGAGUCUCGUACGGAACG: the yeast fitness is 0.543.

With GUUCCGCUGGUGUAAUGGUAACGCGUCUCCCUCCUAAGGAGAAGACUGCGGGUUCGAGUCUCGUGCGCAACG, the yeast fitness was no more than 0.5.

With GUUCCGCUGGCGUAAUGGUAACGCGUCUCCCUCCUAAGGAGUGGACUGCGGGUUCGAGUCCCGUACGGAACG, the yeast fitness was determined as 0.53.

For GUUCCGCUGGCGUAAUGGUAACGCGUCUCCCUCCUAAGGAGAAGACUGCGGGUUCGAGUCCCGUACGGCACG, the yeast fitness came to 0.921.

With GUUCCGCUGGCGUAAUGGUAACGCGUCUCCCUCCUAAGGAGAAGACUGCGGGUUCGAGUCCCGUACGGGACG, the yeast fitness is 0.817.
